Measurements reported in publication PMC5912898 (Nature chemical biology, 2017).
Where two headings read alike, the source gives them in different places. Blank lines part the entries; values can stand above or below the compound they belong to.

Legend:
MOLT4 cells [1] = test: Proliferation assay; type: cell-based, human; conditions: for IC50: read-out: proliferation IC50
[2] = test system: RNA Pol II CTD Serine 2 phosphorylation; test: RNA Pol II CTD phosphorylation by immunoblot; type: cell-based, human; conditions: MOLT4 cells
Procedure, shortened: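 MOLT4 cells lysed on ice for 30 min in RIPA buffer (pH 7.4) with protease and phosphatase inhibitors and 2.5 U/mL nuclease. Lysate spun at 21,000g, 30 min, 4°C, and protein measured by BCA. Blots probed with anti-phospho-CTD Ser2 alongside total Pol II and tubulin. Infrared-labelled secondaries; blots imaged on Odyssey.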

CDK9 [3] = target: T1, CDK9 (Homo sapiens, UniProt P50750); test: Bio-AT7519 pulldown target engagement; type: cell-based; conditions: 6 hours, 1μM, 500nM or 250nM
T1 sequence (P50750 whole entry): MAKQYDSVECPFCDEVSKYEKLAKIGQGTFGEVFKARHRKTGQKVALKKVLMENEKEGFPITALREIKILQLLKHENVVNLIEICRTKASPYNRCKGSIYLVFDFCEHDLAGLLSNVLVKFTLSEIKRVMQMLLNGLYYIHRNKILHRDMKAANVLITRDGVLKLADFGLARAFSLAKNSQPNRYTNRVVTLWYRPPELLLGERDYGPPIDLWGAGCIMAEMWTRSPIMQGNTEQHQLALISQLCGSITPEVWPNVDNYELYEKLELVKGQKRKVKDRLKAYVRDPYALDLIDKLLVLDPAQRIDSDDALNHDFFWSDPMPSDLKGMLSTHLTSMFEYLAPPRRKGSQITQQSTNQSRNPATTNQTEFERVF
Procedure, shortened: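 Live wildtype or CRBN−/− MOLT4 cells were exposed to DMSO or test compound for 6 h, then PBS-washed and lysed (50 mM Tris-HCl pH 8.0, 150 mM NaCl, 1% NP-40, 5 mM EDTA, 1 mM DTT, protease/phosphatase inhibitors). Clarified lysate (input sampled) was rotated overnight at 4°C with 1μM biotinylated AT7519, then captured on streptavidin resin for 3 h at 4°C. Beads were washed ×5, boiled, and immunoblotted.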

MOLT4 cells [4] = test: Apoptosis by immunoblot; type: cell-based, human; conditions: wildtype MOLT4 cells, 250 nM
Procedure, shortened: (§1)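 Wildtype MOLT4 cells were treated with 250 nM test compound for the indicated times. They were lysed for 30 min on ice in RIPA buffer (pH 7.4) with protease and phosphatase inhibitors and nuclease. Lysates were clarified at 21,000g for 30 min at 4°C and protein measured by BCA. Blots were detected with infrared-labelled secondary antibodies.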

PCTAIRE2,PCTAIRE3 = test: Kinativ live cell chemical proteomics; type: cell-based, human; conditions: live cell treatment, 0.25μM
CDK9/CycT1 = CDK9/CycT1 (Homo sapiens, UniProt P50750); test: Adapta Eu in vitro kinase assay; type: biochemical
Chain of CDK9/CycT1 (P50750 whole entry): as above
Chain of CDK9/CycT1 (O60563 whole entry partner): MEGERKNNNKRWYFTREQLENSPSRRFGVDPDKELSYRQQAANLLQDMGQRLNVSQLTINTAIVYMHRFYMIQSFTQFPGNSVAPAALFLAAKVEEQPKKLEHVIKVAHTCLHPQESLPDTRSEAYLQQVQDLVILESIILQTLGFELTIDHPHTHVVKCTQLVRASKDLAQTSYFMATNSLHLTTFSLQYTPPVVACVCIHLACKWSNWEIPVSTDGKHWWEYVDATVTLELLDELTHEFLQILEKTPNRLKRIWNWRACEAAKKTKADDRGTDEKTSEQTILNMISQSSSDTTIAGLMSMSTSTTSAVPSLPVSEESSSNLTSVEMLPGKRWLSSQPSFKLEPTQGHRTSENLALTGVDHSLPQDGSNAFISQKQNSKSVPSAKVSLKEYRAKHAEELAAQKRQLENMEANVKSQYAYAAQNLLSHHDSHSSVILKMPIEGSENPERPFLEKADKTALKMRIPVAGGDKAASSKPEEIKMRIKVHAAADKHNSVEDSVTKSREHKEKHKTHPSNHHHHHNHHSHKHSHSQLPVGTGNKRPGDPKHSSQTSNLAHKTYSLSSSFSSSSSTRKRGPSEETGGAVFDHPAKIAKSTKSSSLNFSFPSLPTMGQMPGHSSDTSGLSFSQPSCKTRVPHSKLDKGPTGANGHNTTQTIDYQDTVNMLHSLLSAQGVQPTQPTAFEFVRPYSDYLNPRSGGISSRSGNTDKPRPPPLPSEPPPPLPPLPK

MCL-1 = MCL-1 protein level by immunoblot; type: cell-based, human; conditions: wildtype MOLT4 cells, 250 nM time course
Procedure, shortened: as §1

CDK2/CycA = CDK2/CycA (Homo sapiens, UniProt P24941); test: Z'LYTE in vitro kinase assay; type: biochemical
Procedure, shortened: (§2)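 Inhibition of the recombinant cyclin-bound CDK complex was measured in a Z'LYTE kinase assay run by a contract service at the Km concentration of ATP.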

CDK10 [5] = target: T2, CDK10 (Homo sapiens, UniProt Q15131); test: CDK10 degradation by immunoblot; type: cell-based; conditions: MOLT4 cells
T2 sequence (Q15131 whole entry): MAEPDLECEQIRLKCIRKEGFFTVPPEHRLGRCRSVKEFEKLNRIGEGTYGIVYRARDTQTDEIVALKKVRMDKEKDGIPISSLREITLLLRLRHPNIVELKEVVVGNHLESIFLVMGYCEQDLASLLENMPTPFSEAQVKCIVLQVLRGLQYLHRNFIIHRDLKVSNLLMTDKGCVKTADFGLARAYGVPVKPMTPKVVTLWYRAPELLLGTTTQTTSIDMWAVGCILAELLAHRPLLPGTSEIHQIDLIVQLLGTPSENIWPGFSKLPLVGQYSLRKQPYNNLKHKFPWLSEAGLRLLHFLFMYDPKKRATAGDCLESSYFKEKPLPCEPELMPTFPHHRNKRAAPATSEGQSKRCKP
Procedure, shortened: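 MOLT4 cells treated with test compound were lysed in RIPA buffer (pH 7.4) with protease and phosphatase inhibitors and nuclease for 30 min on ice. Lysates were clarified at 21,000g for 30 min at 4°C and quantified by BCA. CDK10 was immunoblotted and detected with infrared-labelled secondary antibodies.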

[6] = test system: panel of eleven different leukemia cancer cell lines; test: Proliferation in leukemia cell line panel; type: cell-based
CRBN−/− MOLT4 cells = test: Proliferation assay; type: cell-based; conditions: Homo sapiens, MOLT-4, 72 h, read-out: proliferation IC50
Procedure, shortened: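 CRBN−/− MOLT4 cells were exposed to a range of test compound concentrations for 72 h. Viability was measured with CellTiter-Glo, and IC50 was derived by non-linear regression curve fitting.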

CDK7 mRNA = test: qPCR of mRNA levels; type: cell-based, human; conditions: MOLT4 cells, 250nM, 8 hours
CDK9 [7] = target: T1, CDK9; test: CDK9 degradation by immunoblot; type: cell-based
CDK9 [8] = target: T1, CDK9; test: Multiplexed quantitative mass spectrometry-based proteomics; type: cell-based; conditions: MOLT4 cells, 250nM, 2 hours, 4512 proteins quantified
Procedure, shortened: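 MOLT4 cells (RPMI-1640, 10% FBS, 1% Pen/Strep, 37°C, 5% CO₂) exposed to 250nM test compound for 2 hours. Proteins labelled with 10plex TMT isobaric tags and run on an Orbitrap Fusion using SPS-MS3. Threshold of 2 peptides per protein. Log fold-change vs p-value plotted. n=3 biological replicates.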

CDK1/CycB = CDK1/CycB (Homo sapiens, UniProt P06493); test: Z'LYTE in vitro kinase assay; type: biochemical
Chain of CDK1/CycB (P06493 whole entry): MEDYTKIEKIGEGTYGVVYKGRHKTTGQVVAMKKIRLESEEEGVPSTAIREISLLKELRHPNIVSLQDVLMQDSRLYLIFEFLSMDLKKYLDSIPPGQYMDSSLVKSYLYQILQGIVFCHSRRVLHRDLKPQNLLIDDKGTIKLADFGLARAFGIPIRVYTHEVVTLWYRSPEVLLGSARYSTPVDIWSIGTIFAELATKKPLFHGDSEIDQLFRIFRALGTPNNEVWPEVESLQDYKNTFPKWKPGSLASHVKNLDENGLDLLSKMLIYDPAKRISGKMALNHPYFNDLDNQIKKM
Chain of CDK1/CycB (P14635 whole entry partner): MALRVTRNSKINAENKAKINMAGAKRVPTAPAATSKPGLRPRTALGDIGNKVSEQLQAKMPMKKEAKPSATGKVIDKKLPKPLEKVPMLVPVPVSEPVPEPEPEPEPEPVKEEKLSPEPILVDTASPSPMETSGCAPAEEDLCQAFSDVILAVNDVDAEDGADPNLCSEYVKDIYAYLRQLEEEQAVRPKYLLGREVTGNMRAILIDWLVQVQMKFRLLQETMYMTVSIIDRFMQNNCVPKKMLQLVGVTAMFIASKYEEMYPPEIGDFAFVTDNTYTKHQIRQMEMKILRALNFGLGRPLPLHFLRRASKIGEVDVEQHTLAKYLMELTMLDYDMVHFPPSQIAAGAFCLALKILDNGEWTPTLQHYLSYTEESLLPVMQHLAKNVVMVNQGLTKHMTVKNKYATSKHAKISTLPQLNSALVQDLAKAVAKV
Procedure, shortened: as §2

CDK1 mRNA = test: qPCR of mRNA levels; type: cell-based, human; conditions: MOLT4 cells, 250nM, 8 hours
CDK7/CycH/MNAT1 = CDK7/CycH/MNAT1 (Homo sapiens, UniProt P50613); test: Adapta Eu in vitro kinase assay; type: biochemical
Chain of CDK7/CycH/MNAT1 (P50613 whole entry): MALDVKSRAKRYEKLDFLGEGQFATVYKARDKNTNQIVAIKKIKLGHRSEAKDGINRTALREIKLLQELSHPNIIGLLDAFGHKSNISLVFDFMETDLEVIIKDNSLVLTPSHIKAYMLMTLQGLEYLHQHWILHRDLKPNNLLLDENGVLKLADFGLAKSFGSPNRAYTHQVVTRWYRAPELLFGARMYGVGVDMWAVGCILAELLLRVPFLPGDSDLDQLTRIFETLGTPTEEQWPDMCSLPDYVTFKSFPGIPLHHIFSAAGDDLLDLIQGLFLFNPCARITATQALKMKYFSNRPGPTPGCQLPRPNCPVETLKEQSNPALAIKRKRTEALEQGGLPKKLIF
Chain of CDK7/CycH/MNAT1 (P51946 whole entry partner): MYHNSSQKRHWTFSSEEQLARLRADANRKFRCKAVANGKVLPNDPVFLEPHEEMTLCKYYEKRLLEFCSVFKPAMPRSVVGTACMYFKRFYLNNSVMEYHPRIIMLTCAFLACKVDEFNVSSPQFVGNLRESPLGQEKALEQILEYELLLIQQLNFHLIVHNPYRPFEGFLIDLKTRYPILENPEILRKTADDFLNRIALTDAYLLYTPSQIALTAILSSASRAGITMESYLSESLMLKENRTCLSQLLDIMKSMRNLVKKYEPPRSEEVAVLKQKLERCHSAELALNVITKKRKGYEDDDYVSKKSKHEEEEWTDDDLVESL
Chain of CDK7/CycH/MNAT1 (P51948 whole entry partner): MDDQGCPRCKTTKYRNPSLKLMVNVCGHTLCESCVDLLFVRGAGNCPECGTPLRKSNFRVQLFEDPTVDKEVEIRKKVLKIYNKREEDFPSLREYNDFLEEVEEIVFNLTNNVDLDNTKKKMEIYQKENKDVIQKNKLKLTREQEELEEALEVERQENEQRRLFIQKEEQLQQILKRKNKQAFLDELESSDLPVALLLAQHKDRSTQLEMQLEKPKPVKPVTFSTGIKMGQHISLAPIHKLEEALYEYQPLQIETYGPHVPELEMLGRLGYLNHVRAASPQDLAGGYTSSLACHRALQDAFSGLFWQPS

PCTAIRE1,PCTAIRE3 = test: Kinativ live cell chemical proteomics; type: cell-based, human; conditions: live cell treatment, 0.25μM
CDK9 [9] = target: T1, CDK9; test: Kinomescan profiling; type: binding; conditions: 1μM
CDK6 = CDK6 (Homo sapiens, UniProt Q00534); test: Kinativ live cell chemical proteomics; type: cell-based; conditions: live cell treatment, 0.25μM
Chain of CDK6 (Q00534 whole entry): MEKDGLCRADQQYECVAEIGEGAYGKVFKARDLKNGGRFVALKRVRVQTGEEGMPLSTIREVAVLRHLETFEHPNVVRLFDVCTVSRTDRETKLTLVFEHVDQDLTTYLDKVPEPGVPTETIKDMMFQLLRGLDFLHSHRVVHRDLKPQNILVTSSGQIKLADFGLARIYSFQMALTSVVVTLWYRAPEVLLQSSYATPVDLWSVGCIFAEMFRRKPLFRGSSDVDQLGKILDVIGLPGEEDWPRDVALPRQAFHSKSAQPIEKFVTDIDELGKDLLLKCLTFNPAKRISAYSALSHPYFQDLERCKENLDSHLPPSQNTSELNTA

CDK7 = CDK7 (Homo sapiens, UniProt P50613); test: Bio-AT7519 pulldown target engagement; type: cell-based; conditions: wildtype and CRBN−/− MOLT4 cells, 6 hours, 1μM, 500nM or 250nM
Chain of CDK7 (P50613 whole entry): as the sequence (P50613 whole entry) above

CDK2 = CDK2 (Homo sapiens, UniProt P24941); test: Bio-AT7519 pulldown target engagement; type: cell-based; conditions: wildtype and CRBN−/− MOLT4 cells, 6 hours, 1μM, 500nM or 250nM
GSK3A = GSK3A (Homo sapiens, UniProt P49840); test: Kinativ live cell chemical proteomics; type: cell-based; conditions: live cell treatment, 0.25μM
Chain of GSK3A (P49840 whole entry): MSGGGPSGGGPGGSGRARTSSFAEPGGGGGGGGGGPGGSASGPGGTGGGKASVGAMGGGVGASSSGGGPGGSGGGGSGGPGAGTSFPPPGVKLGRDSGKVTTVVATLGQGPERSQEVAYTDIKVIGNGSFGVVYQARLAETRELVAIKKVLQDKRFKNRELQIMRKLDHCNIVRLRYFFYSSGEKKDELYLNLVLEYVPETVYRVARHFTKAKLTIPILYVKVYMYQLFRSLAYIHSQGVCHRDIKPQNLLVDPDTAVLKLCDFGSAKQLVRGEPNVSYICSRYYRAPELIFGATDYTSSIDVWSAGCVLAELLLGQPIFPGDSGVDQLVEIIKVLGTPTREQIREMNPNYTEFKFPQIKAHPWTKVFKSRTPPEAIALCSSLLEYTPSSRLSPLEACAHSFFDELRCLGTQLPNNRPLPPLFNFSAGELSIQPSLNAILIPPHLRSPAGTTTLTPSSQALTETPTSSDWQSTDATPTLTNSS
Procedure, shortened: (§3)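 Test compound was applied to intact MOLT4 cells (CRBN−/− or wildtype). Cells were then sonicated in 50 mM HEPES pH 7.5, 150 mM NaCl, 0.1% Triton X-100 with phosphatase inhibitors, and cleared. Lysate was labelled with desthiobiotin-ATP acylphosphate probe (20 μM final) for 10 min. Samples were reduced and alkylated for LC-MS/MS, and % inhibition was calculated from integrated peak areas against DMSO controls.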

MOLT4 cells [10] = test: Annexin V flow cytometry of apoptotic cells; type: cell-based, human; conditions: 250 nM, without washout
Procedure, shortened: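 MOLT4 cells were exposed to 250 nM test compound for 6 h, then either washed three times with media or left in compound, and collected 24 h later. Cells were PBS-washed, stained with FITC annexin V in HEPES/NaCl/CaCl₂ binding buffer (pH 7.4) at room temperature, and propidium iodide was added just before flow cytometry. Results are means ± s.d. of 3 biological replicates.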

panel of 468 kinases = test: Kinomescan kinome selectivity profiling; type: binding; conditions: Kinomescan at 1μM
CDK9 [11] = target: T1, CDK9; test: Kinativ live cell chemical proteomics; type: cell-based; conditions: CRBN−/− MOLT4 cells, live cell treatment, 0.25μM
Procedure, shortened: as §3

PCTAIRE2 = PCTAIRE2 (Homo sapiens, UniProt Q00537); test: Kinativ live cell chemical proteomics; type: cell-based; conditions: live cell treatment, 0.25μM
Chain of PCTAIRE2 (Q00537 whole entry): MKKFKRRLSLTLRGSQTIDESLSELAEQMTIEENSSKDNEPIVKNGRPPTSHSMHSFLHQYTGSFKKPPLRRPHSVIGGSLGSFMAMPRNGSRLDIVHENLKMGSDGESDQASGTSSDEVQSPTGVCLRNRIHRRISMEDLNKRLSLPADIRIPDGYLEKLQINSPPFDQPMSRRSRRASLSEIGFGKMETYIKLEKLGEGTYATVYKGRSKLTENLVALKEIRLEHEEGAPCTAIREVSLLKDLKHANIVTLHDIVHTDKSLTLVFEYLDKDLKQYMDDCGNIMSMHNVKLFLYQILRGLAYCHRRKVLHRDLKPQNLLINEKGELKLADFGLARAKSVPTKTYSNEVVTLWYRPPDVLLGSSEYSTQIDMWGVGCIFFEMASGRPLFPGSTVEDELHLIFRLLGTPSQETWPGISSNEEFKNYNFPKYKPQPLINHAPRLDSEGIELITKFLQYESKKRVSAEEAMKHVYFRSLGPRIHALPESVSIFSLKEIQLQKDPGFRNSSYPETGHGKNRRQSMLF

CDK10 [12] = target: T2, CDK10; test: Kinativ lysate chemical proteomics; type: binding; conditions: MOLT4 cell lysate, 1uM
Procedure, shortened: (§4)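 MOLT4 lysate (sonicated in HEPES pH 7.5/NaCl/Triton buffer, then gel-filtered) was incubated 15 min in duplicate with test compound added from a 100X DMSO stock, or with DMSO alone. Desthiobiotin-ATP acylphosphate probe (20 μM final) was then added for 10 min. Peptides were analysed by LC-MS/MS, and % inhibition was calculated as 1 − treated/control signal.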

CDK9 [13] = target: T1, CDK9; test: Kinativ lysate chemical proteomics; type: binding; conditions: MOLT4 cell lysate, 1uM
Procedure, shortened: as §4

DYRK1B = DYRK1B (Homo sapiens, UniProt Q9Y463); test: Kinomescan profiling; type: binding; conditions: 1μM
[14] = wildtype and CRBN−/− MOLT4 cells
[15] = 6-hour treatment then compound washout

SMILES: CC(C)(C)c1cnc(CSc2cnc(NC(=O)C3CCNCC3)s2)o1 [SNS-032, N-[5-[[[5-(1,1-Dimethylethyl)-2-oxazolyl]methyl]thio]-2-thiazolyl]-4-piperidinecarboxamide]
IC50 (MOLT4 cells [1]; Homo sapiens, MOLT-4, 72 h): 173 nM
phosphorylation of RNA Pol II CTD Serine 2 [2]: inhibited in a concentration dependent manner
CDK9 engagement (bio-AT7519 competition) (CDK9 [3]; [14]): showed engagement
time to induction of apoptosis (PARP and Caspase-3 cleavage) (MOLT4 cells [4]): ≤ 4 h
percent inhibited PCTAIRE2,PCTAIRE3 (Lys1) labeling (PCTAIRE2,PCTAIRE3; CRBN−/− MOLT4 cells): 75.4%

IC50 (CDK9/CycT1): 4 nM
IC50 (CDK2/CycA): 62 nM
CDK10 degradation (CDK10 [5]): partial degradation
IC50 (MOLT4 cells [1]; Homo sapiens, MOLT-4, 72 h): 50 nM
IC50 (CRBN−/− MOLT4 cells): 3630 nM
time for CDK9 levels to return to baseline after washout (CDK9 [7]; [15]): 36 h
time of partial rebound of CDK9 levels after washout (CDK9 [7]; [15]): ≤ 12 h
time to complete CDK9 degradation (CDK9 [7]; MOLT4 cells, 250 nM): 2 h
persistence of CDK9 degradation (CDK9 [7]; MOLT4 cells, 250nM time course): at least 24 hours
concentration inducing complete CDK9 degradation (CDK9 [7]; MOLT4 cells, 6-hour treatment): 250 nM
concentration at which CDK9 degradation decreases (hook effect) (CDK9 [7]; MOLT4 cells, 6 hours): ≥ 5 µM
CDK9 engagement (bio-AT7519 competition) (CDK9 [3]; CRBN−/− MOLT4 cells only): little to no engagement
IC50 (CDK1/CycB): 171 nM
IC50 (CDK7/CycH/MNAT1): 398 nM
SMILES: CC(C)(C)c1cnc(CSc2cnc(NC(=O)C3CCN(CC(=O)NCCOCCOCCOCCNc4cccc5c4C(=O)N(C4CCC(=O)NC4=O)C5=O)CC3)s2)o1 (stereo not drawn) [THAL-SNS-032]
MCL-1 protein level (MCL-1): loss of MCL-1
inhibition of proliferation compared to SNS-032 [6]: more potent inhibition of proliferation as compared to SNS-032
viability after washout (MOLT4 cells [1]; 250nM, 6 hours treatment then washout, 72 hours of growth): more profound decrease in viability after washout compared to NVP-2 or SNS-032
CDK7 mRNA level relative to DMSO-treated (CDK7 mRNA): around 20%
phosphorylation of RNA Pol II CTD Serine 2 [2]: inhibited phosphorylation of Serine 2 in a concentration and time-dependent manner
CDK9 abundance in proteome-wide analysis (CDK9 [8]): most depleted protein out of 4512 proteins
CDK1 mRNA level relative to DMSO-treated (CDK1 mRNA): around 20%
percent inhibited PCTAIRE1,PCTAIRE3 (Lys2) labeling (PCTAIRE1,PCTAIRE3; CRBN−/− MOLT4 cells): 11.4%
percent inhibited PCTAIRE1,PCTAIRE3 (Lys2) labeling (PCTAIRE1,PCTAIRE3; Wildtype MOLT4 cells): 16.3%
time to induction of apoptosis (PARP and Caspase-3 cleavage) (MOLT4 cells [4]): ≤ 4 h
percent inhibited PCTAIRE2,PCTAIRE3 (Lys1) labeling (PCTAIRE2,PCTAIRE3; CRBN−/− MOLT4 cells): 16%
percent inhibited PCTAIRE2,PCTAIRE3 (Lys1) labeling (PCTAIRE2,PCTAIRE3; Wildtype MOLT4 cells): 22.1%

SMILES: COC[C@@H](C)NC1CCC(Nc2cc(-c3cccc(NCC4(C#N)CCOCC4)n3)c(Cl)cn2)CC1 (stereo partly drawn) [NVP-2]
Kinomescan inhibition of CDK9 (CDK9 [9]): greater than 99%
IC50 (CDK9/CycT1; read-out: IC50 CDK9/CycT kinase activity, Km ATP): < 0.514 nM
percent inhibited CDK6 (Lys2) labeling (CDK6; CRBN−/− MOLT4 cells): −8.6%
percent inhibited CDK6 (Lys2) labeling (CDK6; Wildtype MOLT4 cells): −10%
MCL-1 protein level (MCL-1): MCL-1 loss was observed
CDK7 engagement (bio-AT7519 competition) (CDK7): unaffected
CDK2 engagement (bio-AT7519 competition) (CDK2): unaffected
IC50 (MOLT4 cells [1]; wild-type MOLT4, 72 hours, CellTiter Glo): 9 nM
phosphorylation of RNA Pol II CTD Serine 2 [2]: inhibited in a concentration dependent manner
percent inhibited GSK3A (Lys2) labeling (GSK3A; CRBN−/− MOLT4 cells): 10%
percent inhibited GSK3A (Lys2) labeling (GSK3A; Wildtype MOLT4 cells): 5.8%
Annexin V positive cells (MOLT4 cells [10]): ~100%
S(1) score (panel of 468 kinases): 0.005
CDK9 engagement (bio-AT7519 competition) (CDK9 [3]; [14]): engages CDK9 in wildtype and CRBN−/− MOLT4 cells at all concentrations tested
percent inhibited CDK9 (Lys2) labeling (CDK9 [11]): ~63%
IC50 (CDK7/CycH/MNAT1; read-out: CDK7 IC50, Km ATP): > 10000 nM
percent inhibited PCTAIRE1,PCTAIRE3 (Lys2) labeling (PCTAIRE1,PCTAIRE3; CRBN−/− MOLT4 cells): −5.2%
percent inhibited PCTAIRE1,PCTAIRE3 (Lys2) labeling (PCTAIRE1,PCTAIRE3; Wildtype MOLT4 cells): −30.5%
percent inhibited PCTAIRE2 (Lys2) labeling (PCTAIRE2; CRBN−/− MOLT4 cells): 10.3%
percent inhibited PCTAIRE2 (Lys2) labeling (PCTAIRE2; Wildtype MOLT4 cells): 8.1%
time to induction of apoptosis (PARP and Caspase-3 cleavage) (MOLT4 cells [4]): ≤ 4 h
CDK10 engagement in lysate (CDK10 [12]): strongly engaged
percent inhibited PCTAIRE2,PCTAIRE3 (Lys1) labeling (PCTAIRE2,PCTAIRE3; CRBN−/− MOLT4 cells): −15%
percent inhibited PCTAIRE2,PCTAIRE3 (Lys1) labeling (PCTAIRE2,PCTAIRE3; Wildtype MOLT4 cells): −4.7%
CDK9 engagement in lysate (CDK9 [13]): strongly engaged
Kinomescan inhibition of DYRK1B (DYRK1B): greater than 99%
